Assay results: ChEMBL document CHEMBL4513216, “Probing the Open Global Health Chemical Diversity Library for Multistage-Active Starting Points for Next-Generation Antimalarials” (ACS Infect Dis, 2020)

Assay: Toxicity liver stage against HepG2, at 10uM
Format: cell-based
Parameters: test concentration 10 uM, cell line HepG2-A16-CD81EGFP
Settings: human, HepG2-A16-CD81EGFP cells; read-out: INHIBITION
Procedure, shortened: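 Uninfected HepG2-A16-CD81EGFP cells, 3 × 10^3 per well, 1536-well, plated on prespotted compound at 10 μM final, parasite-free screening media added to match infected plates; puromycin 10 μM positive, DMSO 0.5% negative; run in parallel with 48 h PbLuc assay at 37 °C, 5% CO2; viability by CellTiter-Glo luminescence, normalized to controls.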

| SMILES | cytotoxicity at 10 µM |
| --- | --- |
| COc1ccc(-c2noc([C@@H]3C[C@@H](O)CN3C3CCN(C)CC3)n2)cc1 | -1.16% |
| COC(=O)Cn1c(C)cc(=O)n2nc(-c3cccs3)nc12 | 8.74% |
| CC(C)NC(=O)c1nc2c(s1)CCCN2C(C)C | -143% |
| Cc1nc(CN2CCOC3(CCCN(c4nccs4)C3)C2)cs1 (stereo unspecified) | 16.3% |
| Cc1csc(CN2CC[C@H]3C[C@@H](c4noc(C)n4)O[C@@H]3C2)n1 | -1.2% |
| CS(=O)(=O)NC[C@]12COC[C@H]1CN(C(=O)c1ncccn1)C2 | 4.9% |
| CN(C)Cc1nn(C)c2c1CN(S(=O)(=O)c1ccccc1F)C2 | 5.6% |
| Cn1cnnc1SCc1cc2c(cc1Cl)OCO2 | 7.03% |
| CC(C)c1nnc2ccc(N3CCCC(C(=O)Nc4nccs4)C3)nn12 (stereo unspecified) | 3.86% |
| Cc1ccc(C)c(NC(=O)Nc2c[nH]c(=O)[nH]c2=O)c1 | 0.0452% |
| COc1ccc(Nc2nc3c(C)nn(C)c3c(=O)n2C)c(C)c1 | -6.06% |
| Cn1nc(C(=O)N2CCSCC2)cc1NC(=O)c1ccco1 | 1.11% |
| CCCc1nc(NCCCOC)c2c(n1)c(C)nn2CC | 24.6% |
| COc1ccc2nc(NC(=O)c3c(C(=O)O)cnn3C)sc2c1 | 7.19% |
| CCC(CN1CCCC1)NC(=O)C1(c2ccc(F)cc2)CC1 (stereo unspecified) | -1.76% |
| Cc1ccc(OCCN2CCC(c3nc(C)n4c(C)csc34)CC2)cc1 | 1.94% |
| O=C(CCn1c(C(F)(F)F)cc2cccnc21)N1CCC(O)CC1 | -28.5% |
| COc1ccccc1C1=NOC(CC2(C(=O)O)CCOCC2)C1 (stereo unspecified) | -9.9% |
| CC(=O)N1CCC(c2cnc(-c3c(C)nn(C)c3C)cn2)CC1 | -33.6% |

| SMILES | cytotoxicity at 10 µM |
| --- | --- |
| Cc1ncc(CNC(=O)CCc2cccs2)c(C2CCCN2C)n1 (stereo unspecified) | -9.72% |
| CCCN(C(=O)c1cnccn1)c1nc2c(s1)CCc1c-2cnn1C | -16.7% |
| C=Cc1ccc(CN2CCCC3(CNC(=O)c4ccccc4O3)C2)cc1 (stereo unspecified) | -22.6% |
| CS(=O)(=O)N1CCCC(Cc2cncc(Br)c2)CC1 (stereo unspecified) | 2.16% |
| Cc1ncc(C(=O)N2CCCC(Cc3nccs3)C2)cn1 (stereo unspecified) | -2.03% |
| O=C1Nc2ccccc2CNC12CCN(CC1CCNC1)CC2 (stereo unspecified) | 6.61% |
| CC(O)CNC(=O)Nc1ccc(Br)cc1Br (stereo unspecified) | -1.45% |
| CCCS(=O)(=O)NC(C)c1cccc(-n2cccn2)c1 (stereo unspecified) | 3.65% |
| CC(C)(C)CC(=O)N1CSCC1C(=O)NC1=NCCS1 (stereo unspecified) | 17.9% |
| CC(C)(C)NC(=O)CNc1ncc(Br)cn1 | 2.96% |
| COc1ccc(CNC(=O)c2ccoc2CN2CCNC(=O)C2)cc1 | 6.41% |
| NC(c1ccccc1)c1ccc(OC(F)F)cc1 (stereo unspecified) | 1.79% |
| Cc1ccc(CN(C)C(=O)NCC(=O)NC(C)(C)C)s1 | 0.136% |
| Cc1ccc(CN(C)C(=O)NCC(C)(C)CCS(C)(=O)=O)s1 | 6.24% |
| CC(O)CN(Cc1cccc(C(N)=O)c1)c1ccccc1 (stereo unspecified) | 10.1% |
| CNS(=O)(=O)C1CCN(c2cc(C(C)C)nc(C(C)C)n2)C1 (stereo unspecified) | -3.33% |
| CC(=O)N(C)CC(=O)NC(C)c1ccc(OCCC(C)C)cc1 (stereo unspecified) | 8.59% |
| Cc1nn(C)c(C)c1C(=O)N1CCN(C(=O)CCC2CCCCC2)CC1 | -5.47% |
| Cc1occc1C(=O)NCC(O)c1ccc(Cl)s1 (stereo unspecified) | -16.4% |

| SMILES | cytotoxicity at 10 µM |
| --- | --- |
| COc1ccc(Oc2ncccc2NC(=O)N2CCOCC2C)cc1 (stereo unspecified) | -2.43% |
| CC(NC(=O)N1CCc2ccccc2C1)c1nncn1C (stereo unspecified) | -6.98% |
| COc1ccc(CCCC(=O)NCc2c(C)noc2C)cc1F | -6.35% |
| COc1c(CNCc2ccc(N3CCOCC3)cc2)c(C)nn1C | 2.1% |
| Cc1cc(C)n(-c2cncc(NCCNS(C)(=O)=O)n2)n1 | -3.98% |
| O=C(C1CC=CC1)N1CCC2(CC1)OCCO2 | 6.9% |
| Cc1cc(CNCc2c(C(C)C)nn(C)c2N2CCOCC2)no1 | 16.5% |
| O=C(C[S+]([O-])C1CCCC1)NCCOc1cccc(Cl)c1 (stereo unspecified) | -143% |
| CNS(=O)(=O)CCCN1CCN(C(C)c2cccnc2)CC1 (stereo unspecified) | -10.7% |
| COc1ccc(CCNC(=O)CC(NC(N)=O)c2ccccc2)cc1 (stereo unspecified) | 2.19% |
| N#Cc1cc(N2CCC(S(N)(=O)=O)CC2)c2ccccc2n1 | -5.03% |
| O=c1[nH]c2csnc2c(=O)n1Cc1ccc(Br)cc1 | 5.41% |
| COCCN1CCC(NCc2c(C)nn(C)c2N(C)C)CC1 | -2.11% |
| COc1cc(I)c(Cl)cc1C(=O)N(C)CC(C)(C)O | 11.4% |
| CCOCCC(=O)N(C)c1ccc(F)c(Cl)c1 | 0.232% |
| N#CC1(NC(=O)c2ccc(-c3nc(C4CC4)n[nH]3)cc2)CCC1 | 0.614% |
| COC(=O)CN(Cc1ccccc1C)C(=O)C1CCC1 | -3.64% |
| O=C(CCCNC(=O)C1CCCO1)Nc1ccc(Cl)cc1 (stereo unspecified) | 13.2% |
